Data on seven molecules can be found in ChEMBL document CHEMBL1123790, “Stereospecificity of the chloride ion channel: the action of chiral clofibric acid analogues” (J Med Chem, 1987).

The species named for experiment [1] is Rattus norvegicus. In words: Concentration required to block 50% chloride conductance in rat extensor digitorum longus(EDL) muscle fibers. Type of experiment: functional, organism-based. A digest of the protocol: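 Male Wistar rats (180–220 g); EDL muscles in bath at 30 ± 1 °C, perfused with Ringer's (normal or Cl⁻-free methyl sulfate) containing compound, pH 7.3–7.4, from 10^-3 g/mL stocks in 1% NaHCO3. Intracellular microelectrode cable analysis; GCl = mean Gm − mean GK. Three or more concentrations (5–230 μM); curves fit to single-site binding by nonlinear least squares, IC50 ± SD.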

The species entered for experiment [2] is Rattus norvegicus. In words: Number of fibres over number of preparation sampled was determined at a concentration of. Type of experiment: functional.
Experiment [3] is filed under the species Rattus norvegicus. The experiment is described as follows: Latency in rat extensor digitorum longus(EDL) muscle fibers was determined at a concentration of 20 uM. In kind it is functional. In short, it runs like this: (§1)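 Male Wistar rat (180–220 g) EDL muscles in Ringer's bath at 30 ± 1 °C, pH 7.3–7.4. Two intracellular microelectrodes (current electrode within 100 μm of voltage electrode). Square-wave constant-current pulses applied after holding at -80 mV. Latency = maximum delay to action potential onset; threshold = minimal long-pulse current for one spike; spikes = maximum with strong depolarization. Mean ± SEM; Student's t test.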

The species entered for experiment [4] is Rattus norvegicus. In words: Resting membrane potential determined in rat extensor digitorum longus(EDL) muscle fibers at a concentration of 20 uM. In kind it is functional. A digest of the protocol:
as §1

For experiment [5], the species on record is Rattus norvegicus. In words: Maximum number of spikes elicited by strong depolarizing pulses in rat extensor digitorum longus muscle fibers was determined at a concentration of 20 uM. Type of experiment: functional. A digest of the protocol: as §1
Experiment [6] is filed under the species Rattus norvegicus. In words: Minimal current intensity for a long pulse for a single action potential in rat extensor digitorum longus muscle fibers was determined at a concentration of 20 uM. Type of experiment: functional. In short, it runs like this:
as §1

The species named for experiment [7] is Rattus norvegicus. In words: Number of fibres over number of preparation sampled was determined at a concentration of 92 uM. Type of experiment: functional.
The species entered for experiment [8] is Rattus norvegicus. In words: Latency in rat extensor digitorum longus(EDL) muscle fibers was determined at a concentration of 92 uM. Type of experiment: functional. In short, it runs like this:
(§2)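 EDL fibres from male Wistar rats (180–220 g), in Ringer's at 30 ± 1 °C, pH 7.3–7.4, drug diluted from bicarbonate stock. Two intracellular microelectrodes within 100 μm; fibre held at -80 mV by holding current, then square-wave constant-current depolarizing pulses. Read-outs: resting potential, latency to action potential, threshold current (long pulse), maximal spike number; mean ± SEM, fibres/preparations counted; Student's t test.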

The species entered for experiment [9] is Rattus norvegicus. The experiment is described as follows: Resting membrane potential in rat extensor digitorum longus(EDL) muscle fibers was determined at a concentration of 92 uM. Type of experiment: functional. A digest of the protocol:
as §2

For experiment [10], the species on record is Rattus norvegicus. The experiment is described as follows: Maximum number of spikes elicited by strong depolarizing pulses in rat extensor digitorum longus muscle fibers was determined at a concentration of 92 uM. In kind it is functional. A digest of the protocol:
as §2

For experiment [11], the species on record is Rattus norvegicus. The experiment is described as follows: Minimal current intensity for a long pulse for a single action potential in rat extensor digitorum longus(EDL) muscle fibers was determined at a concentration of 92 uM. Type of experiment: functional. A digest of the protocol: as §1
In experiment [12] the test system is Rattus norvegicus. The experiment is described as follows: Concentration to block chloride membrane conductance (G Cl) in rat extensor digitorum longus (EDL) muscle fibers (in vivo and in vitro). Type of experiment: functional, organism-based. In short, it runs like this:
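Male Wistar rats 180–220 g; EDL muscles in bath at 30 ± 1 °C, perfused with Ringer's (normal or Cl⁻-free methyl sulfate), pH 7.3–7.4; compounds from 10^-3 g/mL stock in 1% NaHCO3, tested 5–230 μM. Intracellular microelectrode cable analysis; GCl = mean Gm minus mean GK; ≥3 concentrations; single-site binding fit by nonlinear least squares gives IC50 ± SD.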

The species entered for experiment [13] is Rattus norvegicus. In words: Latency was determined in rat extensor digitorum longus(EDL) muscle fibers at a concentration of 92 uM. In kind it is functional. A digest of the protocol: as §1
Experiment [14] is filed under the species Rattus norvegicus. The experiment is described as follows: Resting membrane potential determined in rat extensor digitorum longus(EDL) muscle fibers at a concentration of 92 uM. In kind it is functional. A digest of the protocol:
as §1

Experiment [15] is filed under the species Rattus norvegicus. In words: Maximum number of spikes elicited by strong depolarizing pulses in rat extensor digitorum longus(EDL) muscle fibers was determined at a concentration of 92 uM. Type of experiment: functional. In short, it runs like this:
as §1

The species named for experiment [16] is Rattus norvegicus. The experiment is described as follows: Number of fibres over number of preparation sampled was determined at a concentration of 230 uM. In kind it is functional.
The species entered for experiment [17] is Rattus norvegicus. In words: Latency in rat extensor digitorum longus(EDL) muscle fibers was determined at a concentration of 230 uM. Type of experiment: functional. A digest of the protocol:
as §1

For experiment [18], the species on record is Rattus norvegicus. In words: Resting membrane potential determined in rat extensor digitorum longus(EDL) muscle fibers at a concentration of 230 uM. Type of experiment: functional. In short, it runs like this: as §1
Experiment [19] is filed under the species Rattus norvegicus. The experiment is described as follows: Maximum number of spikes elicited by strong depolarizing pulses in rat extensor digitorum longus(EDL) muscle fibers was determined at a concentration of 230 uM. In kind it is functional. A digest of the protocol:
as §1

For experiment [20], the species on record is Rattus norvegicus. The experiment is described as follows: Minimal current intensity for a long pulse for a single action potential in rat extensor digitorum longus(EDL) muscle fibers was determined at a concentration of 230 uM. Type of experiment: functional. A digest of the protocol: as §1
Experiment [21] is filed under the species Rattus norvegicus. The experiment is described as follows: Number of fibres over number of preparation sampled was determined at a concentration of 20 uM. Type of experiment: functional. A digest of the protocol:
as §2

For experiment [22], the species on record is Rattus norvegicus. In words: Maximum number of spikes elicited by strong depolarizing pulses in rat extensor digitorum longus(EDL) muscle fibers was determined at a concentration of 20 uM. In kind it is functional. A digest of the protocol:
as §2

The species entered for experiment [23] is Rattus norvegicus. In words: Minimal current intensity for a long pulse for a single action potential in rat extensor digitorum longus(EDL) muscle fibers was determined at a concentration of 20 uM. In kind it is functional. A digest of the protocol:
as §2

The species named for experiment [24] is Rattus norvegicus. The experiment is described as follows: Resting membrane potential in rat extensor digitorum longus(EDL) muscle fibers was determined at a concentration of 230 uM. In kind it is functional. A digest of the protocol:
as §2

With `C[C@H](Oc1ccc(Cl)cc1)C(=O)O`, the IC50 in the experiment listed under Rattus norvegicus [1] is 12 µM. The Fibers/preparations in the experiment filed under Rattus norvegicus [2] is 15. Also, in the experiment listed under Rattus norvegicus [3], the Latency was less than 45.5 ms. For the same molecule, in the experiment filed under Rattus norvegicus [4], the Resting potential is 70 -mV. Moreover, in the experiment listed under Rattus norvegicus [5], the No. of spikes is listed as less than 18. For the same molecule, the Threshold current in the experiment listed under Rattus norvegicus [6] is given as less than 65 nA.

In the case of `CCC(Oc1ccc(Cl)cc1)C(=O)O` (racemic), the IC50 in the experiment filed under Rattus norvegicus [1] is 44 µM. The molecule further returned a Fibers/preparations in the experiment filed under Rattus norvegicus [7] of 12. The Latency in the experiment filed under Rattus norvegicus [8] is less than 18.3 ms. Moreover, the Resting potential in the experiment filed under Rattus norvegicus [9] was < 65 -mV. Further, in the experiment listed under Rattus norvegicus [10], the No. of spikes is recorded as less than 15.6. In the experiment listed under Rattus norvegicus [11], this molecule came in with a Threshold current of 67.3 nA.

Take `CC(C)(Oc1ccc(Cl)cc1)C(=O)O` [CLOFIBRIC ACID]: half-maximal inhibition in the experiment on Rattus norvegicus [12] (IC50) required 205 µM.

In the experiment listed under Rattus norvegicus [1], `CC(Oc1ccc(Cl)cc1)C(=O)O` (racemic) displayed an IC50 of 81 µM. The molecule also came in with a Fibers/preparations in the experiment filed under Rattus norvegicus [7] of 18. In addition, in the experiment listed under Rattus norvegicus [13], the Latency is listed as 24.3 ms. For the same molecule, the Resting potential in the experiment listed under Rattus norvegicus [14] was 74 -mV. The molecule also came in with a No. of spikes in the experiment listed under Rattus norvegicus [15] of 12.5. Also, the Threshold current in the experiment listed under Rattus norvegicus [11] is reported as 79.1 nA.

In the experiment listed under Rattus norvegicus [16], `C[C@@H](Oc1ccc(Cl)cc1)C(=O)O` displayed a Fibers/preparations of 8. In addition, the Latency in the experiment filed under Rattus norvegicus [17] is recorded as 6.2 ms. Besides, in the experiment listed under Rattus norvegicus [18], the Resting potential is 73 -mV. Further, the No. of spikes in the experiment listed under Rattus norvegicus [19] is listed as 6.5. The Threshold current in the experiment filed under Rattus norvegicus [20] is 90 nA.

Molecule `CC[C@H](Oc1ccc(Cl)cc1)C(=O)O` displayed an IC50 in the experiment listed under Rattus norvegicus [1] of 10.3 µM. This molecule also displayed a Fibers/preparations in the experiment listed under Rattus norvegicus [21] of 8. For the same molecule, in the experiment filed under Rattus norvegicus [3], the Latency was less than 30.2 ms. The Resting potential in the experiment listed under Rattus norvegicus [4] is 68 -mV. This molecule came in with a No. of spikes in the experiment filed under Rattus norvegicus [22] of less than 15. In the experiment filed under Rattus norvegicus [23], this molecule displayed a Threshold current of 65 nA.

`CC[C@@H](Oc1ccc(Cl)cc1)C(=O)O` gave a Fibers/preparations in the experiment listed under Rattus norvegicus [16] of 13. Besides, the Latency in the experiment filed under Rattus norvegicus [17] was determined as 5.2 ms. In addition, the Resting potential in the experiment listed under Rattus norvegicus [24] is 70 -mV. Also, the No. of spikes in the experiment listed under Rattus norvegicus [19] is 6.5. The molecule also gave a Threshold current in the experiment filed under Rattus norvegicus [20] of 121 nA.

For orientation: IC50 means the concentration that inhibits the measured activity by half. Lower therefore signals greater potency.
